Reference: ChEMBL document CHEMBL1142492 (J Med Chem, 2008)

Legend:
[1] = target: Activin receptor type-2B (Homo sapiens) (UniProt Q13705); experiment: Inhibition of ACVR2B at 3 uM
[2] = target: Serine/threonine-protein kinase N1 (Homo sapiens) (UniProt Q16512); experiment: Inhibition of PKN1 at 3 uM
[3] = target: Testis-specific serine/threonine-protein kinase 1 (Homo sapiens) (UniProt Q9BXA7); experiment: Inhibition of TSSK1 at 3 uM
[4] = target: Myosin light chain kinase, smooth muscle (Homo sapiens) (UniProt Q15746); experiment: Inhibition of MYLK at 3 uM
[5] = target: Serine/threonine-protein kinase tousled-like 2 (Homo sapiens) (UniProt Q86UE8); experiment: Inhibition of TLK2 at 3 uM
[6] = target: Phosphatidylinositol 5-phosphate 4-kinase type-2 beta (Homo sapiens) (UniProt P78356); experiment: Inhibition of PIP5K2B at 3 uM
[7] = target: Serine/threonine-protein kinase SIK2 (Homo sapiens) (UniProt Q9H0K1); experiment: Inhibition of SNF1LK2 at 3 uM
[8] = target: Macrophage colony-stimulating factor 1 receptor (Homo sapiens) (UniProt P07333); experiment: Inhibition of CSF1R at 3 uM
[9] = target: Muscle, skeletal receptor tyrosine-protein kinase (Homo sapiens) (UniProt O15146); experiment: Inhibition of MUSK at 3 uM
[10] = target: Angiopoietin-1 receptor (Homo sapiens) (UniProt Q02763); experiment: Inhibition of TIE2 at 3 uM
[11] = target: Dual specificity testis-specific protein kinase 1 (Homo sapiens) (UniProt Q15569); experiment: Inhibition of TESK1 at 3 uM
[12] = target: Epidermal growth factor receptor (Homo sapiens) (UniProt P00533); experiment: Inhibition of EGFR at 3 uM
Outline: (§1)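 Single-concentration kinase panel scoring: each value is the percentage of enzyme activity remaining relative to a DMSO-only control. An activity statistically indistinct from DMSO control was scored "no hit".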

[13] = target: B1 bradykinin receptor (Homo sapiens) (UniProt P46663); experiment: Inhibition of human bradykinin B1 receptor at 3 uM
Outline: (§2)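 Counter-screen binding/enzyme panel at single 3 μM, n=2; results as percent inhibition. Species per target as listed (rat NMDA, GABAA sites; human receptors, transporters; rabbit ACE).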

[14] = target: TGF-beta receptor type-1 (Homo sapiens) (UniProt P36897); experiment: Inhibition of TGFBR1 at 3 uM
[15] = target: Angiotensin-converting enzyme (Oryctolagus cuniculus) (UniProt P12822); experiment: Inhibition of rabbit ACE at 3 uM; outline: as §2
[16] = target: Mitogen-activated protein kinase kinase kinase 20 (Homo sapiens) (UniProt Q9NYL2); experiment: Inhibition of ZAK at 3 uM
[17] = target: Alpha-1A adrenergic receptor (Rattus norvegicus) (UniProt P43140); experiment: Inhibition of rat adrenergic alpha1A receptor at 3 uM
[18] = target: Serine/threonine-protein kinase RIO1 (Homo sapiens) (UniProt Q9BRS2); experiment: Inhibition of RIOK1 at 3 uM
[19] = target: Death-associated protein kinase 3 (Homo sapiens) (UniProt O43293); experiment: Inhibition of DAPK3 at 3 uM
[20] = target: Serine/threonine-protein kinase DCLK1 (Homo sapiens) (UniProt O15075); experiment: Inhibition of DCAMKL1 at 3 uM
[21] = test system: Epidermal growth factor receptor (Homo sapiens), P00533 [G719S]; experiment: Inhibition of EGFR G719S mutant at 3 uM; assay type: protein assay
[22] = target: BDNF/NT-3 growth factors receptor (Homo sapiens) (UniProt Q16620); experiment: Inhibition of TRKB at 3 uM
[23] = target: Glutamate NMDA receptor (Rattus norvegicus) (UniProt P35439+Q00959+Q00960+Q00961+Q62645+Q8VHN2+Q9R1M7); experiment: Displacement of glycine from rat NMDA receptor at 3 uM; assay type: protein-complex assay; outline: as §2
[24] = target: Dual specificity protein kinase CLK4 (Homo sapiens) (UniProt Q9HAZ1); experiment: Inhibition of CLK4 at 3 uM
[25] = target: Calcium/calmodulin-dependent protein kinase type II subunit gamma (Homo sapiens) (UniProt Q13555); experiment: Inhibition of CAMK2G at 3 uM
[26] = target: Adenosine receptor A1 (Homo sapiens) (UniProt P30542); experiment: Inhibition of human adenosine A1 receptor at 3 uM; outline: as §2
[27] = target: Mitogen-activated protein kinase kinase kinase 10 (Homo sapiens) (UniProt Q02779); experiment: Inhibition of MLK2 at 3 uM
[28] = target: Prostaglandin E2 receptor EP4 subtype (Homo sapiens) (UniProt P35408); experiment: Inhibition of human prostanoid EP4 receptor at 3 uM; outline: as §2
[29] = target: Serine/threonine-protein kinase 26 (Homo sapiens) (UniProt Q9P289); experiment: Inhibition of MST4 at 3 uM
[30] = target: Casein kinase I isoform gamma-3 (Homo sapiens) (UniProt Q9Y6M4); experiment: Inhibition of CSNK1G3 at 3 uM
[31] = target: Cytoplasmic tyrosine-protein kinase BMX (Homo sapiens) (UniProt P51813); experiment: Inhibition of BMX at 3 uM
[32] = target: Calcium/calmodulin-dependent protein kinase type 1D (Homo sapiens) (UniProt Q8IU85); experiment: Inhibition of CAMK1D at 3 uM
[33] = target: Glycogen synthase kinase-3 beta (Homo sapiens) (UniProt P49841); experiment: Inhibition of GSK3B at 3 uM
[34] = target: Pyroglutamylated RF-amide peptide receptor (Homo sapiens) (UniProt Q96P65); experiment: Inhibition of human GPR103 at 3 uM; outline: as §2
[35] = target: Wee1-like protein kinase (Homo sapiens) (UniProt P30291); experiment: Inhibition of WEE1 at 3 uM
[36] = target: RAC-gamma serine/threonine-protein kinase (Homo sapiens) (UniProt Q9Y243); experiment: Inhibition of AKT3 at 3 uM
[37] = target: Serine/threonine-protein kinase TAO1 (Homo sapiens) (UniProt Q7L7X3); experiment: Inhibition of TAOK1 at 3 uM
[38] = target: Delta-type opioid receptor (Homo sapiens) (UniProt P41143); experiment: Inhibition of human delta opioid receptor at 3 uM; outline: as §2
[39] = target: Serine/threonine-protein kinase 4 (Homo sapiens) (UniProt Q13043); experiment: Inhibition of MST1 at 3 uM
[40] = target: Serine/threonine-protein kinase PAK 6 (Homo sapiens) (UniProt Q9NQU5); experiment: Inhibition of PAK6 at 3 uM
[41] = target: Serine/threonine-protein kinase Nek9 (Homo sapiens) (UniProt Q8TD19); experiment: Inhibition of NEK9 at 3 uM
[42] = target: Serine/threonine-protein kinase 25 (Homo sapiens) (UniProt O00506); experiment: Inhibition of YSK1 at 3 uM
[43] = target: Vascular endothelial growth factor receptor 1 (Homo sapiens) (UniProt P17948); experiment: Inhibition of FLT1 at 3 uM; outline: as §1
[44] = target: Casein kinase II subunit alpha (Homo sapiens) (UniProt P68400); experiment: Inhibition of CSNK2A1 at 3 uM
[45] = target: Dual specificity protein kinase CLK1 (Homo sapiens) (UniProt P49759); experiment: Inhibition of CLK1 at 3 uM

Chain of Angiopoietin-1 receptor (Homo sapiens) (Q02763 whole entry): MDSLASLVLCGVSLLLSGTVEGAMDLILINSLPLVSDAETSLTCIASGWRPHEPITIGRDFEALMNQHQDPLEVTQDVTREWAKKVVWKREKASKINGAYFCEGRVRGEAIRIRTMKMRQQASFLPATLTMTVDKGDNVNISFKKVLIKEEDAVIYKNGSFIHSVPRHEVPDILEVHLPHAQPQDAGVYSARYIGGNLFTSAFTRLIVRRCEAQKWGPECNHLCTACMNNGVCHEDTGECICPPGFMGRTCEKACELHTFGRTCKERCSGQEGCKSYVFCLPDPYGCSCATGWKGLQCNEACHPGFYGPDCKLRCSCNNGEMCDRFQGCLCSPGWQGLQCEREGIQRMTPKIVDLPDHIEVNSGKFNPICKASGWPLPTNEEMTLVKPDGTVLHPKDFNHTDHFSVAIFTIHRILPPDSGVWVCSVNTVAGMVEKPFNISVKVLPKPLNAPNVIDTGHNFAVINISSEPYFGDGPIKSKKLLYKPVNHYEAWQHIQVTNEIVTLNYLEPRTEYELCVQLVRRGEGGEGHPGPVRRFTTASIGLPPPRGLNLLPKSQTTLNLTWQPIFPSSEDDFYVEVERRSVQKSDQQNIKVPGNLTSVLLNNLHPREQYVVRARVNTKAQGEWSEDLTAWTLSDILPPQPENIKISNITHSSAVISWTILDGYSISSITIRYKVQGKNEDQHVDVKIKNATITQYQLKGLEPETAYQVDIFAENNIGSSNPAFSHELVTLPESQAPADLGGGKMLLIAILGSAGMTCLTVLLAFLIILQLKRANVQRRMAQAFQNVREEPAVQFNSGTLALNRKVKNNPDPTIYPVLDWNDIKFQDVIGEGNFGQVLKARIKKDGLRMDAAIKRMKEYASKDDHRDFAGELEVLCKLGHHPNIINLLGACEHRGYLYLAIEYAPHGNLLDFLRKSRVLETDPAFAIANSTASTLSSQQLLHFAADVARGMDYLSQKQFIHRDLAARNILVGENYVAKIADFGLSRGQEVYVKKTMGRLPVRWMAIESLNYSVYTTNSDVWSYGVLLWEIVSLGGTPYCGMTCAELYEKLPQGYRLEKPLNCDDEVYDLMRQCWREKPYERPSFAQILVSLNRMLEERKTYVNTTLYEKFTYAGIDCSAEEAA
Chain of Mitogen-activated protein kinase kinase kinase 20 (Homo sapiens) (Q9NYL2 2-800 limits assumed): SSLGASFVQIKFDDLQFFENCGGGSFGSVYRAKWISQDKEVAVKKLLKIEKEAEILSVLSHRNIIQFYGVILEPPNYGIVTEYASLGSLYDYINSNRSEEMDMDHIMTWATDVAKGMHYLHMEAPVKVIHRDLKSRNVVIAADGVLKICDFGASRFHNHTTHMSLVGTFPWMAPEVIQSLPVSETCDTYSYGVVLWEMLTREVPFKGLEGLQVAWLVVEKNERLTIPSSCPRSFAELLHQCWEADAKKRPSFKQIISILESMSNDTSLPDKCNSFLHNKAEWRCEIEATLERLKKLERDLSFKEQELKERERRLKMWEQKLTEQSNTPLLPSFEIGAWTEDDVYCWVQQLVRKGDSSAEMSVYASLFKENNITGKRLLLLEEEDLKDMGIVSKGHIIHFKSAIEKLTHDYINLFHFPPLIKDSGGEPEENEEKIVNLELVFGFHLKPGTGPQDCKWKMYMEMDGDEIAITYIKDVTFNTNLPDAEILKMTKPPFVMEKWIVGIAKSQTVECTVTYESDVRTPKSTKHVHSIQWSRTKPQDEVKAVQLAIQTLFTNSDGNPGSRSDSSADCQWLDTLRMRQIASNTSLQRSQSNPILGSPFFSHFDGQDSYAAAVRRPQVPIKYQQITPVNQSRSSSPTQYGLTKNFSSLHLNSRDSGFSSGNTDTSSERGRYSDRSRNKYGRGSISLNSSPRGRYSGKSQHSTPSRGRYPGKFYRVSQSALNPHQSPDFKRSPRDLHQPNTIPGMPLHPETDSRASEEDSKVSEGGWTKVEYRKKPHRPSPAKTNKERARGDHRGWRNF
Chain of BDNF/NT-3 growth factors receptor (Homo sapiens) (Q16620 32-822 limits assumed): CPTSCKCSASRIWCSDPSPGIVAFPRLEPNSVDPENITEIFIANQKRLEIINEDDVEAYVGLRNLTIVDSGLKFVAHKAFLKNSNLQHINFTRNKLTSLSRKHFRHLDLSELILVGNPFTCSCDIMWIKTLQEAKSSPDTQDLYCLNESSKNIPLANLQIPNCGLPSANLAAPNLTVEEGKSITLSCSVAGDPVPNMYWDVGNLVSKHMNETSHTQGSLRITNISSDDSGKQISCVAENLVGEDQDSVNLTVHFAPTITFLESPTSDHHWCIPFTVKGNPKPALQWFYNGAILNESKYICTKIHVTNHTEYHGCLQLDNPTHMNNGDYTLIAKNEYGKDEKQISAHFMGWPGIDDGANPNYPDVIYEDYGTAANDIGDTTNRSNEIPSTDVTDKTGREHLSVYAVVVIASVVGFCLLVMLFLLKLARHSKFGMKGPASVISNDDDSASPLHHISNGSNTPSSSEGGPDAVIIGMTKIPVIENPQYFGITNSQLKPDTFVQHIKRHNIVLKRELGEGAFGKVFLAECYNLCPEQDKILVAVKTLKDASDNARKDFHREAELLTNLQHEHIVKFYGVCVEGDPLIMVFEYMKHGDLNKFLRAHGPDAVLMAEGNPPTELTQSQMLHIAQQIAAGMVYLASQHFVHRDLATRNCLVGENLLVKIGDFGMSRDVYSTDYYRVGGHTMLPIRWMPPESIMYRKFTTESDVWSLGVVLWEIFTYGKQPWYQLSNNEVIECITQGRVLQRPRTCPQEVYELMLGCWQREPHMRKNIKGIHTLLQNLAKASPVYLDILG
Chain of Myosin light chain kinase, smooth muscle (Homo sapiens) (Q15746 whole entry): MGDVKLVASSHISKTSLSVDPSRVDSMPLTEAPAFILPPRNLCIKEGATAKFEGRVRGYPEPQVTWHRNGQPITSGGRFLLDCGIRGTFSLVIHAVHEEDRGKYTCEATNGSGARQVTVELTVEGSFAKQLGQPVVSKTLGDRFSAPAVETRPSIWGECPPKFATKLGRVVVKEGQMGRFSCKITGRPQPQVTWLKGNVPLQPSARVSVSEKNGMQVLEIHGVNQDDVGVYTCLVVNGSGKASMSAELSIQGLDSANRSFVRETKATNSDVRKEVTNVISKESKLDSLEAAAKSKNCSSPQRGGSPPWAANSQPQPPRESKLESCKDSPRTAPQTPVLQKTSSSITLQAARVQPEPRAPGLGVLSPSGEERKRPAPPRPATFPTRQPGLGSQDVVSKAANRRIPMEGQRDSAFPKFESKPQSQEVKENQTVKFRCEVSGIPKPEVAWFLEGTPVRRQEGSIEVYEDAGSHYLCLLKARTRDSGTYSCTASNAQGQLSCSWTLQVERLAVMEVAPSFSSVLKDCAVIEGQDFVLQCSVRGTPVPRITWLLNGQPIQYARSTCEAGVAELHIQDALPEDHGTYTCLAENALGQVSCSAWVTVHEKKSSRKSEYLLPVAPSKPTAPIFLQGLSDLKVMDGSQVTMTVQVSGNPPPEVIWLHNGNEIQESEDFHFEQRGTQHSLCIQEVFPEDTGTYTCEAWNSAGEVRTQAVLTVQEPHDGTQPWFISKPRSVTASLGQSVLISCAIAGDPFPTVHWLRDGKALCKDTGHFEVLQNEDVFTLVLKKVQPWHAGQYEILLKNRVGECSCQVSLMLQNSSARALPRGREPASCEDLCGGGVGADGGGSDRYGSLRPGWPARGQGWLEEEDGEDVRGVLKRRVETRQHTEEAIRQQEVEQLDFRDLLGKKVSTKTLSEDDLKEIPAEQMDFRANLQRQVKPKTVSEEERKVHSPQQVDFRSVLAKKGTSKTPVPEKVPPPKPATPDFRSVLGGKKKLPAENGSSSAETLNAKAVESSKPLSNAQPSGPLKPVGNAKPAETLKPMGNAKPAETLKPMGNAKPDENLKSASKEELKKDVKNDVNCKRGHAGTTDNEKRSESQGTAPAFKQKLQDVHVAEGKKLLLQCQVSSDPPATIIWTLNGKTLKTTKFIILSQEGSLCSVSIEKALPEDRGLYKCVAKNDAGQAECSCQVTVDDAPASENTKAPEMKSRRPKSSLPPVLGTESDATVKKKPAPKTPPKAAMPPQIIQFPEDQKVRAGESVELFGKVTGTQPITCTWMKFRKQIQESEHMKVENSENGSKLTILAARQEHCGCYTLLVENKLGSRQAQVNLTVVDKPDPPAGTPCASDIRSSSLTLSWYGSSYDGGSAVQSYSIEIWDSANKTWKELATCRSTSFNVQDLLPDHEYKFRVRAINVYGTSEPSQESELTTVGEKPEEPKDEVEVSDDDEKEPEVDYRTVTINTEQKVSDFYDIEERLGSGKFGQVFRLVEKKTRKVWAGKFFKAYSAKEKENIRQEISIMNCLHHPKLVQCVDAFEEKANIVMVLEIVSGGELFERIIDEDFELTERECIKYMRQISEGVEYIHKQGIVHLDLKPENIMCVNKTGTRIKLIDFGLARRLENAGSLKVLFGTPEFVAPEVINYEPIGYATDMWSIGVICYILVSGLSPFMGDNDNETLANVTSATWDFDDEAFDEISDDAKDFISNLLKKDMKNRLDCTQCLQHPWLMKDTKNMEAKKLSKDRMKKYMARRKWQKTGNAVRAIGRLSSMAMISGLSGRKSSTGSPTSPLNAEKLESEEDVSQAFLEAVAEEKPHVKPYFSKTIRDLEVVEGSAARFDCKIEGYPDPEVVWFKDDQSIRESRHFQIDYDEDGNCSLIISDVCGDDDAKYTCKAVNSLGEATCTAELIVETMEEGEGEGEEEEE
Chain of Calcium/calmodulin-dependent protein kinase type 1D (Homo sapiens) (Q8IU85 whole entry, looked up): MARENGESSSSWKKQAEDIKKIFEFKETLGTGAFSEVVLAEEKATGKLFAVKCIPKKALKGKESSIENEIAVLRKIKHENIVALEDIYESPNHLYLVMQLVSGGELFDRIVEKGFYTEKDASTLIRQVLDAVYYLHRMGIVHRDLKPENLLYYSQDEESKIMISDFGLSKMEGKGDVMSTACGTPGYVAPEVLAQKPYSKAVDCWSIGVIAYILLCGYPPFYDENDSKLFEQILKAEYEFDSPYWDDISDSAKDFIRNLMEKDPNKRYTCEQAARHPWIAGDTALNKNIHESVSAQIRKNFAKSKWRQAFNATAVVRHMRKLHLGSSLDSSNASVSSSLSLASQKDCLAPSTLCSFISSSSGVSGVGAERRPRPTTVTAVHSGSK

SMILES: CN(C)CCOc1cc(-c2cn[nH]c2)ccc1NC(=O)C1COc2ccccc2O1 (stereo not given) [SR-3677]
- inhibition [1]: < 10%
- inhibition [2]: < 10%
- inhibition [3]: < 10%
- inhibition [4]: < 10%
- inhibition [5]: < 10%
- inhibition [6]: < 10%
- inhibition [7]: < 10%
- inhibition [8]: < 10%
- inhibition [9]: < 10%
- inhibition [10]: < 10%
- inhibition [11]: < 10%
- inhibition [12]: < 10%
- inhibition [13]: -3%
- inhibition [14]: < 10%
- inhibition [15]: 1%
- inhibition [16]: < 10%
- inhibition [17]: 53%
- inhibition [18]: < 10%
- inhibition [19]: < 10%
- inhibition [20]: < 10%
- inhibition [21]: < 10%
- inhibition [22]: < 10%
- inhibition [23]: -10%
- inhibition [24]: 90%
- inhibition [25]: < 10%
- inhibition [26]: -4%
- inhibition [27]: < 10%
- inhibition [28]: 5%
- inhibition [29]: < 10%
- inhibition [30]: < 10%
- inhibition [31]: < 10%
- inhibition [32]: < 10%
- inhibition [33]: < 10%
- inhibition [34]: 25%
- inhibition [35]: < 10%
- inhibition [36]: 77%
- inhibition [37]: < 10%
- inhibition [38]: -9%
- inhibition [39]: < 10%
- inhibition [40]: < 10%
- inhibition [41]: < 10%
- inhibition [42]: < 10%
- inhibition [43]: < 10%
- inhibition [44]: < 10%
- inhibition [45]: 94.9%
